Results gathered from unrelated publications.
Each line is one published result; the experiments were not run side by side.
NPSR1: Neuropeptide S receptor (NPSR1, Homo sapiens, UniProt Q6W5P4)
MC4R: Melanocortin receptor 4 (MC4R, Homo sapiens, UniProt P32245)
GRB2: Growth factor receptor-bound protein 2 (GRB2, Homo sapiens, UniProt P62993)
NQO2: Ribosyldihydronicotinamide dehydrogenase [quinone] (NQO2, Homo sapiens, UniProt P16083)

`Nc1ncnc2c1ncn2[C@@H]1O[C@H](COP(=O)(O)OP(=O)(O)OP(=O)(O)O)[C@@H](O)[C@H]1O` gave a Kd of 0.08 µM (dnaA (Escherichia coli, UniProt P03004, V303M); binding).
`Nc1ncnc2c1ncn2[C@@H]1O[C@H](COP(=O)(O)OP(=O)(O)OP(=O)(O)OP(=O)(O)OP(=O)(O)OC[C@H]2O[C@@H](n3cnc4c(N)ncnc43)[C@H](O)[C@@H]2O)[C@@H](O)[C@H]1O` gave a Kd of 0.576 µM (adk (Escherichia coli, UniProt P69441, R131A); binding; ITC).
The IC50 of `COc1cccc(C2c3c(ncn(-c4ccc(Br)cc4)c3=N)Oc3ccc4ccccc4c32)c1` (stereo not drawn) is reported as 15.4 µM (NPSR1; cAMP; antagonist; TR-FRET).
For `CSSc1ccccc1C(=O)O`, the Ki was 367 µM (srtA (Staphylococcus aureus, UniProt Q2FV99); enzyme activity; inhibitor; fluorescence; pH 7.5).
The Ki of `CC(C)C1=Cc2ccc3c(c2C(=O)C1=O)CCCC3(C)C` is reported as greater than 100 µM (Cholinesterase (BCHE, Homo sapiens, UniProt P06276); enzyme activity; inhibitor).
The Ki of `CC[C@H](C)[C@H](NC(=O)CN)C(=O)N[C@H](C(=O)N[C@@H](CC(N)=O)C(=O)N[C@H](C(=O)N[C@@H](CC(C)C)C(=O)N[C@@H](CCC(N)=O)C(=O)N[C@@H](CCCCN)C(=O)N[C@@H](Cc1ccc(O)cc1)C(=O)N[C@@H](Cc1ccc(O)cc1)C(=O)N[C@@H](CO)C(=O)N[C@@H](CCCNC(=N)N)C(=O)N[C@H](C(=O)N[C@@H](CCCNC(=N)N)C(=O)NCC(=O)NCC(=O)N[C@@H](CCCNC(=N)N)C(=O)N[C@H]1CSSC[C@@H](C(=O)N[C@@H](CO)C(=O)N[C@H](C(=O)N[C@@H](CCCNC(=N)N)C(=O)NCC(=O)N[C@@H](CCCNC(=N)N)C(=O)N[C@@H](CCCCN)C(=O)N[C@@H](CO)C(=O)N[C@@H](CO)C(=O)N[C@@H](CCCNC(=N)N)C(=O)N[C@@H](CCCNC(=N)N)C(=O)N[C@@H](CCCCN)C(=O)N[C@@H](CCCCN)C(N)=O)[C@@H](C)O)NC(=O)[C@H](CCCCN)NC(=O)CNC(=O)[C@H]([C@@H](C)CC)NC(=O)[C@H](CCC(N)=O)NC(=O)[C@H](CCC(=O)O)NC(=O)[C@H](CCC(=O)O)NC(=O)[C@H](CCCCN)NC(=O)[C@@H]2CCCN2C(=O)[C@H](CC(C)C)NC(=O)[C@H](CO)NC(=O)[C@H](CO)NC(=O)[C@H](CC(C)C)NC(=O)[C@H](C(C)C)NC(=O)[C@H](C)NC1=O)C(C)C)[C@@H](C)O)[C@@H](C)CC` is reported as 0.567 µM (MC4R; ligand displacement in cells).
The IC50 of `COc1ccc(C2c3c(ncn(CCc4ccccc4)c3=N)Oc3ccc4ccccc4c32)cc1OC` (stereo not drawn) is reported as greater than 30 µM (NPSR1; calcium signal; antagonist).
`Cc1cc(Nc2cc3ncccc3c(N[C@@H]3C[C@H]4CC[C@@H](C3)N4CCC#N)n2)n[nH]1` has a Kd of 0.065 µM (Dual specificity mitogen-activated protein kinase kinase 5 (MAP2K5, Homo sapiens, UniProt Q13163); binding; competition with immobilised ligand).
`COc1ccc(C2c3c(N)nc(Cc4ccccc4)nc3Oc3ccc4ccccc4c32)cc1OC` (stereo not drawn) has an IC50 of 77.2 µM (NPSR1; cAMP; antagonist; TR-FRET).
`CC(C)C[C@H](NC(=O)[C@H](Cc1c[nH]cn1)NC(=O)[C@H](CCCNC(=N)N)NC(=O)[C@H](CCCNC(=N)N)NC(=O)[C@@H](NC(=O)CNC(=O)[C@H](Cc1c[nH]cn1)NC(=O)[C@@H]1CCCN1C(=O)[C@H](CO)NC(=O)[C@@H]1CCCN1)[C@@H](C)O)C(=O)N1CCC[C@H]1C(=O)N[C@@H](CO)C(=O)N1CCC[C@H]1C(=O)N1CCC[C@H]1C(=O)O` gave a Kd of 400 µM (GRB2; binding; NMR; pH 7.6).
For `O[C@@H]1[C@H](O)[C@@H]2C[C@@H]2[C@H]1n1cnc2c(NCC(c3ccccc3)c3ccccc3)nc(C#Cc3ccccc3)nc21`, the Ki was 5.78 µM (Sodium-dependent noradrenaline transporter (SLC6A2, Homo sapiens, UniProt P23975); ligand displacement; radioligand).
For `CC(C)(C)c1cc(CN(C(=O)CN(Cc2ccc(Cl)cc2)S(=O)(=O)c2c(F)c(F)c(F)c(F)c2F)c2ccc(C(=O)O)c(O)c2)cc(C(C)(C)C)c1`, the Ki was greater than 60 µM (Signal transducer and activator of transcription 1-alpha/beta (STAT1, Homo sapiens, UniProt P42224); cell-free assay; FP).
For `CCCC[C@H](NC(=O)[C@H](CO)NC(=O)[C@H](Cc1ccc(O)cc1)NC(=O)[C@H](CO)NC(C)=O)C(=O)N[C@@H](CCC(=O)O)C(=O)N[C@@H](Cc1c[nH]cn1)C(=O)N[C@@H](C)C(=O)N[C@@H](CCCNC(=N)N)C(=O)N[C@@H](Cc1c[nH]c2ccccc12)C(=O)NCC(=O)N[C@@H](CCCCN)C(=O)N1CCC[C@H]1C(=O)N[C@H](C(=O)NCC(=O)N[C@@H](CCCCN)C(=O)N[C@@H](CCCCN)C(=O)N[C@@H](CCCNC(=N)N)C(N)=O)C(C)C`, the EC50 was 0.257 µM (MC4R; cAMP; agonist).
The Kd of `O=c1ccc2ccccc2o1` is reported as 5.56 µM (GRB2; binding; fluorescence).
`O=C(NCc1ccccc1)Nc1ncnc2c1C(c1ccccc1)c1c(ccc3ccccc13)O2` (stereo not drawn) has an IC50 of greater than 30 µM (NPSR1; calcium signal; antagonist).
`CCN(CC)Cc1cc(Nc2ccnc3cc(Cl)ccc23)ccc1O` has a Ki of 160 µM (NQO2; enzyme activity; inhibitor).
With `COc1cccc(C2c3c(ncn(-c4ccncc4)c3=N)Oc3ccc4ccccc4c32)c1` (stereo not drawn) the IC50 was 4.38 µM (NPSR1; calcium signal; antagonist).
`NC(=O)N1c2ccccc2C=Cc2ccccc21` has a Ki of greater than 500 µM (NQO2; enzyme activity; inhibitor; absorbance).
For `N=c1c2c(ncn1CCc1ccccc1)Oc1ccc3ccccc3c1C2c1ccccc1` (stereo not drawn), the IC50 was 4.87 µM (NPSR1; cAMP; antagonist; TR-FRET).
`Cc1cnc(-c2ccc(-c3ccc(NC(=O)Nc4c(F)cc(F)cc4F)cc3F)c3c2C(=O)NC3)[nH]1` gave a Kd of 0.083 µM (Tyrosine-protein kinase Fgr (FGR, Homo sapiens, UniProt P09769); binding; competition with immobilised ligand).
`N=c1c2c(ncn1Cc1ccccc1)Oc1ccc3ccccc3c1C2c1ccccc1` (stereo not drawn) gave an IC50 of greater than 30 µM (NPSR1; calcium signal; antagonist).
`Cc1cccc(Nc2ccccc2C(=O)O)c1C` gave a Ki of greater than 500 µM (NQO2; enzyme activity; inhibitor; absorbance).
For `COc1cccc(C2c3c(ncn(-c4ccccc4Cl)c3=N)Oc3ccc4ccccc4c32)c1` (stereo not drawn), the IC50 was 5.51 µM (NPSR1; calcium signal; antagonist).
`O=C(O)Cc1ccccc1Nc1c(Cl)cccc1Cl` has a Ki of greater than 1000 µM (NQO2; enzyme activity; inhibitor; absorbance).
